Data on three compounds can be found in ChEMBL document CHEMBL1136772, “Thyroid receptor ligands. 1. Agonist ligands selective for the thyroid receptor beta1” (J Med Chem, 2003).

SMILES strings stand for the structures.

What all share (assay type): functional
Assay [1] has as its system Rattus norvegicus. The assay is described as follows: Effect upon subcutaneous administration on TSH suppression in rat was determined. The gist of the method:
(§1)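 Male Sprague-Dawley rats on chow with 1.5% cholesterol and 0.5% cholic acid for 2 weeks, then s.c. once daily for 7 days (vehicle 10% m-pyrol, 5% ethanol, 5% cremaphor, 80% water; n = 6/dose), doses 1.54–9240 nmol/kg/day. Plasma TSH measured by rat RIA and cholesterol by clinical analyzer in aortic blood after pentobarbital. ED50 = dose giving 50% suppression from vehicle, in nmol/kg/day.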

The species entered for assay [2] is Rattus norvegicus. Description: Ratio of ED15HR to that of ED50chol was determined. The gist of the method: (§2)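 Cholesterol-fed male Sprague-Dawley rats (1.5% cholesterol, 0.5% cholic acid, 2 weeks) dosed s.c. once daily for 7 days, vehicle 10% m-pyrol/5% ethanol/5% cremaphor/80% water, n = 6/dose, 1.54–9240 nmol/kg/day. Heart rate recorded by lead II ECG under 30 mg/kg pentobarbital. ED15 = dose raising heart rate 15% over vehicle; ratio taken against cholesterol ED50 (50% suppression from vehicle).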

Assay [3] deals with Rattus norvegicus. The assay is described as follows: Effect upon subcutaneous administration on the heart rate in rat was determined. Summed up: as §2
The species entered for assay [4] is Rattus norvegicus. The assay is described as follows: Ratio of ED50TSH to that of ED50chol was determined. Summed up:
as §1

For assay [5], the system named is Rattus norvegicus. The assay is described as follows: Effect upon subcutaneous administration on cholesterol in rat was determined. Summed up: as §1

For `CC(C)c1cc(Oc2c(Br)cc(CC(=O)O)cc2Br)ccc1O`, the ED50 was less than 46.2 nM/day/kg in assay [1] and 95.4 nM/day/kg in assay [5]. The HR/chol in assay [2] was determined as 9.7. In assay [3], this compound had an ED15 of 926 nM/day/kg. In addition, the TSH/chol in assay [4] is less than 0.5.
The corresponding values for `CC(C)c1cc(Oc2c(Cl)cc(CC(=O)O)cc2Cl)ccc1O` are 38 nM/day/kg, 82 nM/day/kg, 13.1, 1077 nM/day/kg and 0.4.
The corresponding values for `N[C@H](Cc1cc(I)c(Oc2ccc(O)c(I)c2)c(I)c1)C(=O)O` [DETROTHYRONINE] are 7 nM/day/kg, 20 nM/day/kg, 0.7, 14 nM/day/kg and 0.3.
